What all share (assay type): cell-based
Experiment [1] concerns human lung adenocarcinoma (A549). Nature of the experiment: MTT assay, antiproliferative activity, A549. In a few lines:
(§1)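 A549 cells are grown in DMEM and MDA-MB-231 cells in MEM, both with FBS and antibiotics, at 37 °C in humidified 5% CO2, then trypsinized. Cells are seeded at 5 × 10^3 per well and grown to confluency. They are exposed to a range of test compound concentrations for 24 h or 72 h, with 5-fluorouracil as reference. Medium is removed, MTT is added for 3 h, and formazan is dissolved in DMSO. A570 is read and percentage cell death is calculated.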

In experiment [2] the test system is 3T3-L1, a fibroblast cell line. Nature of the experiment: Screening of toxicity in normal cell line. To be noted: Mus musculus, 3T3-L1, 72 h, read-out: IC50 3T3-L1 72 h. In a few lines: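 3T3-L1 fibroblasts are kept in DMEM with 5% FBS and antibiotics at 37 °C in humidified 5% CO2. They are seeded at 5 × 10^3 per well and grown to confluency, then treated with a range of test compound concentrations. MTT is added for 3 h after removing the medium, and formazan is dissolved in DMSO. A570 is read and percentage cell death is calculated.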

Experiment [3] relates to human breast adenocarcinoma (MDA-MB-231). The experiment in a line: MTT assay, antiproliferative activity, MDA-MB-231. The gist of the method: as §1

Where two headings read alike, the source gives them in different places.

Consider `O=c1[nH]cc(F)c(=O)[nH]1` [5-fluorouracil], for which the IC50 in experiment [1] (A549, 24 h, read-out: IC50 A549 24 h) was determined as 747 ± 0.13 µM; in experiment [1] (A549, 72 h, read-out: IC50 A549 72 h), 17 ± 0.41 µM; in experiment [2] it was 41.4 ± 1.05 µM; in experiment [3] (MDA-MB-231, 24 h, read-out: IC50 MDA-MB-231 24 h), 885 ± 0.76 µM; in experiment [3] (MDA-MB-231, 72 h, read-out: IC50 MDA-MB-231 72 h) it was 29.01 ± 0.01 µM.

As a reminder, the IC50 is the point on the concentration scale where inhibition reaches its midpoint.

For the origin of these results see paper PMC10099142 (ACS Omega, 2023).
